According to ChEMBL document CHEMBL1151991, “Cytotoxic guanidine alkaloids from Pterogyne nitens” (J Nat Prod, 2009):
Converted amounts (≈) assume the structure as drawn.

What was measured:
Format in all cases: functional, cell-based
HCT-8 = assay: Cytotoxicity against human HCT8 cells after 3 days by MTT assay; conditions: HCT-8, 72 h
In short: (§1)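 Cells kept in RPMI-1640 with 10% fetal calf serum, 2 mM glutamine, streptomycin and penicillin at 37 °C, 5% CO2. Seeded at 10^5 cells/well (adherent) or 0.3 × 10^6 cells/well (suspension). […] Medium then replaced by 0.5 mg/mL MTT for 3 h, formazan dissolved in DMSO, absorbance read. IC50 by modified NCI protocol.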

HL-60 = assay: Cytotoxicity against human HL60 cells after 3 days by MTT assay; conditions: HL-60, 72 h; in short: as §1
SF-295 = assay: Cytotoxicity against human SF295 cells after 3 days by MTT assay; conditions: SF-295, 72 h; in short: as §1
MDA-MB-435 = assay: Cytotoxicity against human MDA-MB-435 cells after 3 days by MTT assay; conditions: MDA-MB-435, 72 h
In short: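 Seeded at 10^5 cells/well (adherent) or 0.3 × 10^6 cells/well (suspension). Medium then replaced by 0.5 mg/mL MTT for 3 h, formazan dissolved in DMSO, absorbance read. IC50 by modified NCI protocol.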

CC(C)=CCN=C(N)N [GALEGINE]
IC50 (HCT-8): > 5 µg/mL | IC50 (HL-60): > 5 µg/mL | IC50 (SF-295): > 5 µg/mL | IC50 (MDA-MB-435): > 5 µg/mL

CC(C)=CCC/C(C)=C/CN=C(N)N [NITENSIDINE D]
IC50 (HCT-8): > 5 µg/mL | IC50 (HL-60): > 5 µg/mL | IC50 (SF-295): > 5 µg/mL | IC50 (MDA-MB-435): > 5 µg/mL

CC(C)=C/C=C/C1(C)CCN=C(N)N1 (stereo not given) [NITENSIDINE E]
IC50 (HCT-8): > 5 µg/mL | IC50 (HL-60): 3.6 µg/mL (≈ 18.6 µM) | IC50 (SF-295): 4.9 µg/mL (≈ 25.3 µM) | IC50 (MDA-MB-435): > 5 µg/mL

CC(C)=CCNC(=N)NCC=C(C)C [PTEROGYNIDINE]
IC50 (HCT-8): > 5 µg/mL | IC50 (HL-60): > 5 µg/mL | IC50 (SF-295): > 5 µg/mL | IC50 (MDA-MB-435): > 5 µg/mL

CC(C)=CCN(CC=C(C)C)C(=N)N [PTEROGYNINE]
IC50 (HCT-8): > 5 µg/mL | IC50 (HL-60): > 5 µg/mL | IC50 (SF-295): > 5 µg/mL | IC50 (MDA-MB-435): > 5 µg/mL
